{"source": "paper PMC8343189", "about": "(Acta Pharmaceutica Sinica. B, 2020)", "key": {"CHO cells": {"tested_on": "CHO cells", "assay": "SRB proliferative cytotoxicity in CHO cells", "assay_type": "cell-based, Chinese Hamster", "conditions": "1 and 3 μmol/L, 72 h", "how_it_was_run": "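CHO cells in DMEM with 10% FBS, seeded overnight, then exposed to test compound or DMSO vehicle for 72 h. Cells fixed with 10% TCA for 1 h at 4 °C and stained with 0.4% SRB in 1% acetic acid for 15 min in the dark. Washed with acetic acid, dye dissolved in 10 mmol/L Tris-base, absorbance read at 540 nm. n = 3, mean ± SEM, t-test vs DMSO control.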"}, "SD rats [1]": {"tested_on": "SD rats", "assay": "Formalin test on rat", "assay_type": "in vivo", "how_it_was_run": "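30 min later, 50 μL 5% formalin injected into the left paw; controls received saline. Foot lifts counted over phase 1 (0–10 min) and phase 2 (10–60 min). Mean ± SD; ANOVA vs vehicle.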"}, "ANO1 [2]": {"biological_target": "T1, ANO1 (Homo sapiens, UniProt Q5XXA6, DEL476-501)", "T1 sequence (Q5XXA6 with tags, fused parts or gaps isoform Q5XXA6-5 DEL539-564)": "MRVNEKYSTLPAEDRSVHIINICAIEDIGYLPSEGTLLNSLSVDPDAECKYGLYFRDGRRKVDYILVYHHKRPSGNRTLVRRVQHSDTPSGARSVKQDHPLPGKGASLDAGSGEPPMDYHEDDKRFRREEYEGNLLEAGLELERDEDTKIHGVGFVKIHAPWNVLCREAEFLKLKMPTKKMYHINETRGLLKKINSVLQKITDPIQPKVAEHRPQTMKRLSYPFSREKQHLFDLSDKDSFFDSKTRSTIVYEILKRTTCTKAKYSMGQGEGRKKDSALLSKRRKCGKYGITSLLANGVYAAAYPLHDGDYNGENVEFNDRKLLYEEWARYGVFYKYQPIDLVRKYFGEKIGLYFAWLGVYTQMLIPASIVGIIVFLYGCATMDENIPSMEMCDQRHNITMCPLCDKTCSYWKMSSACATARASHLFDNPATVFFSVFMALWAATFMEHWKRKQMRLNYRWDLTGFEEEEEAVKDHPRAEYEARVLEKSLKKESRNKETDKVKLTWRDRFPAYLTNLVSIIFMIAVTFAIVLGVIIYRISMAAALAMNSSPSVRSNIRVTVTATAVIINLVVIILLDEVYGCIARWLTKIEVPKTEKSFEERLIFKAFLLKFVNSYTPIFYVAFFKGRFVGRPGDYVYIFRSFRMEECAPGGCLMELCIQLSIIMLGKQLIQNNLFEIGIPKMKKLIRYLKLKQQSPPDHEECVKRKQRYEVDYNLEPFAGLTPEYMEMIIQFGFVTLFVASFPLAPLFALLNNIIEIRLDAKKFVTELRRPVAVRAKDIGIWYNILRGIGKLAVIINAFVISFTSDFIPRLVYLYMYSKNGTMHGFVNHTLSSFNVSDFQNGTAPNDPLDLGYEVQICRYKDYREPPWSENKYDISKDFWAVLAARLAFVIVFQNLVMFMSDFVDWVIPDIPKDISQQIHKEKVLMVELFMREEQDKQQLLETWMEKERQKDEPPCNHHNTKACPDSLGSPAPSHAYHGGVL", "assay": "YFP fluorescence quenching assay in ANO1-overexpressing FRT cell line", "assay_type": "cell-based"}, "MDCK cells": {"tested_on": "MDCK cells", "assay": "MDCK cells permeability", "assay_type": "in vitro ADME, canine", "conditions": "oral bioavailability prediction from MDCK permeability", "how_it_was_run": "(§1)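 Transwell with a resistance-stable MDCK monolayer; compound added to the upper chamber, HBSS in the lower chamber. Incubated 120 min at 37 °C, 5% CO2. Lower-chamber concentration measured by LC−MS. Papp derived from amount transported per time, membrane area and initial upper-chamber concentration. Mean ± SD, n = 3.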"}, "MDCK cells permeability": {"assay": "MDCK cells permeability", "assay_type": "in vitro ADME, canine", "conditions": "dog, MDCK", "how_it_was_run": "as §1"}, "SD rats [3]": {"tested_on": "SD rats", "assay": "Chronic constriction injury model", "assay_type": "in vivo", "conditions": "40 mg/kg i.g., rat CCI, Electronic Von Frey, vehicle 11.5"}, "C57BL/6 male mice": {"tested_on": "C57BL/6 male mice", "assay": "Acute toxicity in mice, i.g.", "assay_type": "in vivo", "how_it_was_run": "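Male C57BL/6 mice, 6–8 weeks, 18–22 g, 7 per group, received a single intragastric dose of 1000 mg/kg. Vehicle was 5% DMSO + 10% […] + 85% saline (v/v), adjusted to pH 8.0 with NaOH. Survival was monitored daily for 3 days.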"}, "[4]": {"tested_on": "intracellular Ca^2+ concentration", "assay": "Intracellular Ca^2+ fluorescence", "assay_type": "cell-based", "conditions": "30 μmol/L compound, 200 μmol/L ATP, Cal520, control 2.3 folds"}, "ANO2": {"biological_target": "T2, ANO2 (Homo sapiens, UniProt Q9NQ90)", "T2 sequence (Q9NQ90 1-998)": "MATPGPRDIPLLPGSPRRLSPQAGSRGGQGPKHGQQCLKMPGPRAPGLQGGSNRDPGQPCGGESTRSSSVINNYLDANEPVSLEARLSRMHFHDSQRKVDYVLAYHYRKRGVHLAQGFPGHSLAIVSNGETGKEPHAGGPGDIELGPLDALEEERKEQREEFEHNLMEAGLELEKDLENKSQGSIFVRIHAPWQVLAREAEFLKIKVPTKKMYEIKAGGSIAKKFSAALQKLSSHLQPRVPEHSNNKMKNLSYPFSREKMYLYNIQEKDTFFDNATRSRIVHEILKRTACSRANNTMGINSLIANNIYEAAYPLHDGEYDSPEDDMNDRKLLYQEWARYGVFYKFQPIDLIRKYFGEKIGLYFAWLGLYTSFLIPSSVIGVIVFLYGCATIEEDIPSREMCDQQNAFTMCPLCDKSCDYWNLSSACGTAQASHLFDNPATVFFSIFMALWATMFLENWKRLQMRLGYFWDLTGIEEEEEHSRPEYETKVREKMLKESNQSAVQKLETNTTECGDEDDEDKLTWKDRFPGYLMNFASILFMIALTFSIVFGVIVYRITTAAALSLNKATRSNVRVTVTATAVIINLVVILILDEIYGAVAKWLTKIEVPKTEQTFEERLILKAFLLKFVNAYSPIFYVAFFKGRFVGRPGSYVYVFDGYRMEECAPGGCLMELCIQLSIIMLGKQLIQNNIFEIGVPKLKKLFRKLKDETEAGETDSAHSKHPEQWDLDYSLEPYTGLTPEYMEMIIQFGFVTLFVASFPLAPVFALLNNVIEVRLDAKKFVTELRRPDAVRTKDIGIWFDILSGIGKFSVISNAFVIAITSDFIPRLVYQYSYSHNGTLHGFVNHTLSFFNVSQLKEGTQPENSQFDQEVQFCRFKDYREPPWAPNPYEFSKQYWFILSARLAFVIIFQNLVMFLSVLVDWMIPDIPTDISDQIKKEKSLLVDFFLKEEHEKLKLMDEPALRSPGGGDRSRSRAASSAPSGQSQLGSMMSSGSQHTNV", "assay": "ANO2 whole-cell patch clamp in HEK293 cells transiently expressing ANO2", "assay_type": "cell-based", "conditions": "30 μmol/L", "how_it_was_run": "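HEK293 cells transiently transfected with the ANO2 gene; whole-cell patch clamp at room temperature, pipette solution at pCa2+ 6.0. Cells held at −40 mV, stepped from […] in +20 mV increments for 500 ms, then repolarized to −80 mV for 250 ms, every 15 s. Currents recorded before and after 30 μmol/L test compound; an ANO1-selective inhibitor and a pan-inhibitor served as controls.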"}, "[5]": {"assay": "Stability under different pH conditions", "assay_type": "physicochemical", "conditions": "37 °C, 100 μmol/L, mean ± SD, n = 3", "how_it_was_run": "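Test compound diluted to 100 μmol/L in phosphate buffers at pH 1.0, 4.0, 6.8, 7.4 and 9.0 and held in a 37 °C water bath. HPLC−UV peak area measured at 0, 2 and 5 h; residual expressed relative to the 0 h peak area.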"}, "ANO1 [6]": {"biological_target": "T1, ANO1", "assay": "ANO1 whole-cell patch clamp in ANO1-overexpressing FRT cells", "assay_type": "cell-based", "conditions": "30 μmol/L, ANO1 activated by 1 μmol/L intracellular Ca^2+"}}, "note": "pIC50: −log10 of the molar value."}
{"smiles": "O=C(O)c1c(-c2ccc(Cl)cc2)csc1NC(=O)c1cccc2ccccc12", "note": "[Compound 42, 2-(1-Naphthamido)-4-(4-chlorophenyl) thiophene-3-carboxylic acid]", "values": [{"measurement": "effect on CHO cell proliferation", "setting": "CHO cells", "result": "weak effect"}, {"measurement": "analgesic effect in phase 2 compared with vehicle", "setting": "SD rats [1]; 80 mg/kg i.g., phase 2", "result": "significant analgesic effect"}, {"measurement": "number of foot lifts, phase 2", "setting": "SD rats [1]; 80 mg/kg i.g., phase 2, vehicle 121 foot lifts", "result": 70, "unit": "foot lifts"}, {"measurement": "effect on number of foot lifts, phase 1", "setting": "SD rats [1]; i.g., compared with the vehicle group, phase 1", "result": "not phase 1"}, {"measurement": "pIC50", "setting": "ANO1 [2]", "result": 6.10}, {"measurement": "F prediction (%)", "setting": "MDCK cells", "result": ">70", "unit": "%"}, {"measurement": "Papp at 120 min", "setting": "MDCK cells permeability", "result": 13.8, "unit": "×10⁻⁶ cm/s"}, {"measurement": "PTI, pain threshold rate change (%) of 1 h compared to 0 h", "setting": "SD rats [3]", "result": 45.2, "unit": "%"}, {"measurement": "survival and acute toxic response", "setting": "C57BL/6 male mice; 1000 mg/kg i.g., 72 h, C57BL/6 male mice", "result": "All mice survived and no intense acute toxic response"}, {"measurement": "safe dose", "setting": "C57BL/6 male mice; i.g. administration, mice", "result": "≤ 1000", "unit": "mg/kg"}, {"measurement": "maximum relative fluorescence units (RFU) vs initial value (Ca^2+ influx)", "setting": "[4]", "result": 1.9, "unit": "folds"}, {"measurement": "effect on ANO2 induced CaCC current", "setting": "ANO2; HEK293 cells expressing ANO2", "result": "little effect"}, {"measurement": "ANO1/ANO2 selectivity", "setting": "ANO2; compared with Ani9 and CaCCinh-A01", "result": "slightly weaker than that of Ani9 but much higher than that of CaCCinh-A01"}, {"measurement": "5 h residual compound under different pH (%) pH 1.0", "setting": "[5]; pH 1.0, 5 h", "result": "99.0 ± 4.6", "unit": "%"}, {"measurement": "5 h residual compound under different pH (%) pH 4.0", "setting": "[5]; pH 4.0, 5 h", "result": "99.4 ± 4.4", "unit": "%"}, {"measurement": "5 h residual compound under different pH (%) pH 6.8", "setting": "[5]; pH 6.8, 5 h", "result": "99.2 ± 4.9", "unit": "%"}, {"measurement": "5 h residual compound under different pH (%) pH 7.4", "setting": "[5]; pH 7.4, 5 h", "result": "99.4 ± 3.5", "unit": "%"}, {"measurement": "5 h residual compound under different pH (%) pH 9.0", "setting": "[5]; pH 9.0, 5 h", "result": "99.5 ± 0.9", "unit": "%"}, {"measurement": "CaCC current", "setting": "ANO1 [6]", "result": "significantly suppressed the CaCC current"}]}
